Measured values taken from ChEMBL document CHEMBL5126614 (ACS Med Chem Lett, 2022).
Values belong to the compound of their own block, whether it stands above or below them. Active and inactive are the calls of the source. No cut-off for these calls is given here.

Legend:
[1] = system: Rhesus monkey; experiment: Antidiabetic activity in type 2 diabetes rhesus monkey model assessed as reduction in fasting glucose level at 3 ug/kg, sc qd for 3 weeks and measured on day 22 by intravenous glucose tolerance test; assay type: functional, organism-based; details: Macaca mulatta, dose 3.0 µg/kg, time 22.0 day
Summary of the method: (§1)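 Type 2 diabetic rhesus monkeys received daily dosing for 3 weeks, alongside vehicle and a liraglutide benchmark at 30 μg/kg. Fasting plasma glucose was compared with baseline or vehicle, and fasting insulin with vehicle.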

[2] = Terminal half life in rhesus monkey at 0.01 mg/kg, iv by LC-MS analysis; assay type: ADME, organism-based, Macaca mulatta; details: in vivo, read-out: beta t1/2 (converted)
Summary of the method: (§2)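 Single IV or SC dose in male Wistar Han naïve rats and in rhesus monkeys, n = 3 animals per group. Peptide formulated in mannitol buffer (5% mannitol, 5 mM sodium phosphate, pH 8). Plasma concentration–time profiles were measured and peptide levels quantified by LCMS assay.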

[3] = Toxicity in rat; details: in vivo
[4] = Bioavailability in rhesus monkey at 0.05 mg/kg, sc by LC-MS analysis; assay type: ADME, organism-based, Macaca mulatta; details: in vivo; summary of the method: as §2
[5] = AUC (0 to infinity) in rhesus monkey at 0.01 mg/kg, iv by LC-MS analysis; assay type: ADME, organism-based, Macaca mulatta; design: time infinity, dose 0.01 mg/kg, route iv; details: in vivo; summary of the method: as §2
[6] = Tmax in Wistar-Han rat at 0.2 mg/kg, sc by LC-MS analysis; assay type: ADME, organism-based; details: in vivo; summary of the method: as §2
[7] = Cmax in Wistar-Han rat at 0.2 mg/kg, sc by LC-MS analysis; assay type: ADME, organism-based; design: dose 0.2 mg/kg, route sc; details: in vivo; summary of the method: as §2
[8] = system: Rhesus monkey; experiment: Anti-obesity activity in type 2 diabetes rhesus monkey model assessed as reduction in cumulative food intake at 3 ug/kg, sc qd for 3 weeks and measured daily for 21 days relative to baseline; assay type: functional, Macaca mulatta; design: scale not given: the % may be the effect or the level left; details: dose 3 µg/kg
[9] = target: Dipeptidyl peptidase 4 (Homo sapiens, UniProt P27487); experiment: Stability of compound assessed as DPP4 (unknown origin)-mediated hydrolysis; assay type: ADME
Summary of the method: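 Peptide incubated overnight at 37 °C with DPP-IV enzyme. Stability judged by receptor bioactivity measured after incubation.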

[10] = Volume of distribution at steady state in rhesus monkey at 0.01 mg/kg, iv by LC-MS analysis; assay type: ADME, organism-based, Macaca mulatta; details: in vivo, read-out: Vdss; summary of the method: as §2
[11] = Tmax in rhesus monkey at 0.05 mg/kg, sc by LC-MS analysis; assay type: ADME, organism-based, Macaca mulatta; details: in vivo; summary of the method: as §2
[12] = Solubility of compound at pH 8; assay type: physicochemical; details: buffer
[13] = system: Rhesus monkey; experiment: Anti-obesity activity in type 2 diabetes rhesus monkey model assessed as increase in free fatty acid level at 3 ug/kg, sc qd for 3 weeks and measured on day 22 relative to control; assay type: functional, Macaca mulatta; details: dose 3 µg/kg, time 22 day
[14] = species on record: Macaca mulatta; experiment: Selectivity ratio of EC50 for rhesus monkey GCGR to EC50 for rhesus monkey GLP1R
[15] = Solubility of compound at pH 3 to 5; assay type: physicochemical; details: buffer
[16] = Agonist activity at rhesus monkey GCGR; design: species or system Macaca mulatta
[17] = Volume of distribution at steady state in Wistar-Han rat at 0.1 mg/kg, iv by LC-MS analysis; assay type: ADME, organism-based; details: in vivo, read-out: Vdss; summary of the method: as §2
[18] = system: Rhesus monkey; experiment: Potency index, ratio of compound to liraglutide anti-obesity activity in type 2 diabetes rhesus monkey model assessed as reduction in body weight; assay type: functional, Macaca mulatta
[19] = Agonist activity at rhesus monkey GLP1R; design: species or system Macaca mulatta
[20] = Solubility of compound at pH 7; assay type: physicochemical; details: buffer
[21] = Toxicity in rhesus monkey; design: species or system Macaca mulatta; details: in vivo
[22] = AUC (0 to infinity) in rhesus monkey at 0.05 mg/kg, sc by LC-MS analysis; assay type: ADME, organism-based, Macaca mulatta; design: time infinity, dose 0.05 mg/kg, route sc; details: in vivo; summary of the method: as §2
[23] = system: Rhesus monkey; experiment: Anti-obesity activity in type 2 diabetes rhesus monkey model assessed as increase in fasting ketone beta-hydroxybutyrate level at 3 ug/kg, sc qd for 3 weeks and measured on day 22 relative to control; details: dose 3 µg/kg, time 22 day
[24] = species on record: Homo sapiens; experiment: Selectivity ratio of EC50 for human GCGR expressed in frozen cells to EC50 for human GLP1R expressed in frozen cells; assay type: cell-based
[25] = Bioavailability in Wistar-Han rat at 0.2 mg/kg, sc by LC-MS analysis; assay type: ADME, organism-based; details: in vivo; summary of the method: as §2
[26] = Plasma clearance in rhesus monkey at 0.01 mg/kg, iv by LC-MS analysis; assay type: ADME, organism-based, Macaca mulatta; summary of the method: as §2
[27] = Plasma clearance in Wistar-Han rat at 0.1 mg/kg, iv by LC-MS analysis; assay type: ADME, organism-based; summary of the method: as §2
[28] = Cmax in rhesus monkey at 0.05 mg/kg, sc by LC-MS analysis; assay type: ADME, organism-based, Macaca mulatta; design: dose 0.05 mg/kg, route sc; details: in vivo; summary of the method: as §2
[29] = Elimination half life in Wistar-Han rat at 0.1 mg/kg, iv by LC-MS analysis; assay type: ADME, organism-based; details: in vivo, read-out: beta t1/2 (converted); summary of the method: as §2
[30] = system: Rhesus monkey; experiment: Antidiabetic activity in type 2 diabetes rhesus monkey model assessed as HOMA-IR at 3 ug/kg, sc qd for 3 weeks and measured on day 22 (reference value: 9.6 +/- 1.9); assay type: functional, Macaca mulatta; details: dose 3 µg/kg, time 22 day
[31] = system: Rhesus monkey; experiment: Potency index, ratio of compound to liraglutide anti-obesity activity in type 2 diabetes rhesus monkey model assessed as […] in FGF21 expression; assay type: functional, Macaca mulatta
[32] = system: Rhesus monkey; experiment: Anti-obesity activity in type 2 diabetes rhesus monkey model assessed as increase in FGF21 expression at 3 ug/kg, sc qd for 3 weeks and measured on day 22 relative to baseline; assay type: functional, Macaca mulatta; details: dose 3 µg/kg, time 22 day
[33] = system: Rhesus monkey; experiment: Antidiabetic activity in type 2 diabetes rhesus monkey model assessed as increase in total adiponectin level at 3 ug/kg, sc qd for 3 weeks and measured on day 22; details: Macaca mulatta, dose 3.0 µg/kg, time 22.0 day
[34] = AUC (0 to infinity) in Wistar-Han rat at 0.1 mg/kg, iv by LC-MS analysis; assay type: ADME, organism-based; design: time infinity, dose 0.1 mg/kg, route iv; details: in vivo; summary of the method: as §2
[35] = AUC (0 to infinity) in Wistar-Han rat at 0.2 mg/kg, sc by LC-MS analysis; assay type: ADME, organism-based; design: time infinity, dose 0.2 mg/kg, route sc; details: in vivo; summary of the method: as §2
[36] = system: Rhesus monkey; experiment: Antidiabetic activity in type 2 diabetes rhesus monkey model assessed as reduction in fasting insulin level at 3 ug/kg, sc qd for 3 weeks and measured on day 22 relative to control; assay type: functional, Macaca mulatta; design: scale not given: the % may be the effect or the level left; details: dose 3 µg/kg, time 22 day; summary of the method: as §1
[37] = system: Rhesus monkey; experiment: Anti-obesity activity in type 2 diabetes rhesus monkey model assessed as weight loss at 3 ug/kg, sc qd for 3 weeks relative to control; assay type: functional, Macaca mulatta; details: dose 3 µg/kg
[38] = target: Glucagon receptor (Homo sapiens, UniProt P47871); experiment: Agonist activity at human GCGR expressed in frozen cells assessed as increase in cAMP production measured after 1 hr by HitHunter luminescence assay; assay type: functional, cell-based
[39] = target: Glucagon-like peptide 1 receptor (Homo sapiens, UniProt P43220); experiment: Agonist activity at human GLP1R expressed in frozen cells assessed as increase in cAMP production measured after 1 hr by HitHunter luminescence assay; assay type: functional, cell-based
Sequence of Glucagon-like peptide 1 receptor (P43220 whole entry): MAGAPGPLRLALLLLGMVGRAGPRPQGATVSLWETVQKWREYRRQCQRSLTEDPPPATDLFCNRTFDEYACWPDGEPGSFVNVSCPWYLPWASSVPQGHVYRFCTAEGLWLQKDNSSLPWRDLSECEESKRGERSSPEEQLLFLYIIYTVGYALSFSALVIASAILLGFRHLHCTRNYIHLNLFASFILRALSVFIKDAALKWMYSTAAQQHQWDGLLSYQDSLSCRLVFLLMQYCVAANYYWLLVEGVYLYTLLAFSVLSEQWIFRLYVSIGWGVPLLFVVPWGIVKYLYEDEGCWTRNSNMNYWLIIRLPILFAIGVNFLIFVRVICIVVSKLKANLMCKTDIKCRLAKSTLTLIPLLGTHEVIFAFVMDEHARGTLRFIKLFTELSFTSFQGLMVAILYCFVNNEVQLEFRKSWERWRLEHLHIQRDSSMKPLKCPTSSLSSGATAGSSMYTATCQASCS

Sequence of Glucagon receptor (P47871 whole entry): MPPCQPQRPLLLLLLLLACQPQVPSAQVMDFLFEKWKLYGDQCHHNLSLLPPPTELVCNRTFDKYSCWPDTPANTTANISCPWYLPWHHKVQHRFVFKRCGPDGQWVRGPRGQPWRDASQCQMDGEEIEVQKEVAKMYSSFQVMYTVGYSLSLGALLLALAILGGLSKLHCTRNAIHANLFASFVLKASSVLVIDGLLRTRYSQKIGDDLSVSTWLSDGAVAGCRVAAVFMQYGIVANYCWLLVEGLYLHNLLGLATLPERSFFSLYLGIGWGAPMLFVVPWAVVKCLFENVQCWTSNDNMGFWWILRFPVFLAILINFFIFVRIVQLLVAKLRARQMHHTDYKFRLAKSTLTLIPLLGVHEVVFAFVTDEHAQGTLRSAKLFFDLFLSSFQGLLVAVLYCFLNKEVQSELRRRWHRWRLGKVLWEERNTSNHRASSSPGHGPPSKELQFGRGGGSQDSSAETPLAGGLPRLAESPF
Sequence of Dipeptidyl peptidase 4 (P27487 whole entry): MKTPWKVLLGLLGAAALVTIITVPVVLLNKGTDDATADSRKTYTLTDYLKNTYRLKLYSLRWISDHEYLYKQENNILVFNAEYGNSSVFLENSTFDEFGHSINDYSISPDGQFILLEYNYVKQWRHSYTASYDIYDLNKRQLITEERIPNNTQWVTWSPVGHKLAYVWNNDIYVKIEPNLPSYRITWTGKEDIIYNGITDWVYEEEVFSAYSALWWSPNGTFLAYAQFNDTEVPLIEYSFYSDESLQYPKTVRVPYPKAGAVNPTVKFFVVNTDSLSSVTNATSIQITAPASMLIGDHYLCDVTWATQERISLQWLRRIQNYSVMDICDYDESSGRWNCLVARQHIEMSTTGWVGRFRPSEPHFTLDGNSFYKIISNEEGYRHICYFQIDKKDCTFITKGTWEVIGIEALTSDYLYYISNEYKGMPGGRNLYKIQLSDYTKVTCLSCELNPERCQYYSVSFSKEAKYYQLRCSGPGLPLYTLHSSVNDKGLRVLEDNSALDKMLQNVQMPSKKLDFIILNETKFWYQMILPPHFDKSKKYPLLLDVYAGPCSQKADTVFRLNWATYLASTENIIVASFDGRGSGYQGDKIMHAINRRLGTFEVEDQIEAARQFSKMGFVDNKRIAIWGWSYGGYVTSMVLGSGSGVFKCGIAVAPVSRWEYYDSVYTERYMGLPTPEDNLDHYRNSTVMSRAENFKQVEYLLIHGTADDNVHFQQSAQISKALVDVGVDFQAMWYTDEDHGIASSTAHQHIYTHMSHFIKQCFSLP

half-life [2]: 16 h
bioavailability [4]: 63%
AUC(0-inf) [5]: 0.4 µM·h
Tmax [6]: 5.3 h
Cmax [7]: 25 nM
Stability [9]: Stable
Vd [10]: 0.16 L/kg
Tmax [11]: 18 h
solubility [12]: > 80 mg/mL
Ratio EC50 [14]: 0.8
solubility [15]: Insoluble
EC50 [16]: 0.007 nM
Vd [17]: 0.1 L/kg
EC50 [19]: 0.009 nM
solubility [20]: > 20 mg/mL
AUC(0-inf) [22]: 1.25 µM·h
bioavailability [25]: 18%
clearance [26]: 0.12 mL/min/kg
clearance [27]: 0.42 mL/min/kg
Cmax [28]: 30 nM
half-life [29]: 3 h
AUC(0-inf) [34]: 1.05 µM·h
AUC(0-inf) [35]: 0.37 µM·h
SMILES: CCCCCCCCCCCCCCCC(=O)N[C@@H](CCC(=O)N[C@@H](CCC(=O)NCCCC[C@H](NC(=O)[C@H](CC(=O)O)NC(=O)[C@H](CO)NC(=O)[C@@H](NC(=O)[C@H](Cc1ccccc1)NC(=O)[C@@H](NC(=O)CNC(=O)[C@H](CCC(N)=O)NC(=O)[C@@H](CO)NC(=O)[C@@H](N)Cc1cnc[nH]1)[C@@H](C)O)[C@@H](C)O)C(=O)N[C@@H](CO)C(=O)N[C@@H](CCCCN)C(=O)N[C@@H](Cc1ccc(O)cc1)C(=O)N[C@@H](CC(C)C)C(=O)N[C@@H](CC(=O)O)C(=O)N[C@@H](C)C(=O)N[C@@H](CCCNC(=N)N)C(=O)N[C@@H](C)C(=O)N[C@@H](C)C(=O)N[C@@H](CCC(N)=O)C(=O)N[C@@H](CC(=O)O)C(=O)N[C@@H](Cc1ccccc1)C(=O)N[C@H](C(=O)N[C@@H](CCC(N)=O)C(=O)N[C@@H](Cc1c[nH]c2ccccc12)C(=O)N[C@@H](CC(C)C)C(=O)N[C@@H](CC(C)C)C(=O)N[C@@H](CC(=O)O)C(=O)N[C@H](C(N)=O)[C@@H](C)O)C(C)C)C(=O)O)C(=O)O
Activity [1]: Active
Activity [3]: Non-Toxic
Activity [8]: 30%
Activity [13]: 63%
fold change (FC) [18]: 2
Activity [21]: Non-Toxic
fold change (FC) [23]: 4
Ratio EC50 [24]: 0.9
Activity [30]: 9.6
fold change (FC) [31]: >3
fold change (FC) [32]: >3
Activity [33]: Active
Activity [36]: 50%
Activity [37]: 7.6%

EC50 [38]: 0.038 nM
Ratio EC50 [14]: 1
EC50 [16]: 0.021 nM
EC50 [19]: 0.02 nM
EC50 [39]: 0.063 nM
SMILES: CCCCCCCCCCCCCCCC(=O)N[C@@H](CCC(=O)N[C@@H](CCC(=O)NCCCC[C@H](NC(=O)[C@H](CC(=O)O)NC(=O)[C@H](CO)NC(=O)[C@@H](NC(=O)[C@H](Cc1ccccc1)NC(=O)[C@@H](NC(=O)CNC(=O)[C@H](CCC(N)=O)NC(=O)[C@@H](CO)NC(=O)[C@@H](N)Cc1cnc[nH]1)[C@@H](C)O)[C@@H](C)O)C(=O)N[C@@H](CO)C(=O)N[C@@H](CCCCN)C(=O)N[C@@H](Cc1ccc(O)cc1)C(=O)N[C@@H](CC(C)C)C(=O)N[C@@H](CC(=O)O)C(=O)N[C@@H](CO)C(=O)N[C@@H](CCCNC(=N)N)C(=O)N[C@@H](C)C(=O)N[C@@H](C)C(=O)N[C@@H](CCC(N)=O)C(=O)N[C@@H](CC(=O)O)C(=O)N[C@@H](Cc1ccccc1)C(=O)N[C@H](C(=O)N[C@@H](CCC(N)=O)C(=O)N[C@@H](Cc1c[nH]c2ccccc12)C(=O)N[C@@H](CC(C)C)C(=O)N[C@@H](CC(C)C)C(=O)N[C@@H](CC(=O)O)C(=O)N[C@H](C(N)=O)[C@@H](C)O)C(C)C)C(=O)O)C(=O)O
Ratio EC50 [24]: 0.6
